Experimental findings from ChEMBL document CHEMBL4261499, “Chiral disubstituted piperidinyl ureas: a class of dual diacylglycerol lipase-α and ABHD6 inhibitors” (Medchemcomm, 2017) are described below.

Activity calls are given as the source filed them. The rule behind the calls is not given here.

Assay type in all cases: tissue-based
For assay [1], the target named is T1, Triacylglycerol hydrolase DDHD2 (Mus musculus) (UniProt Q80Y98).
T1 sequence (whole entry): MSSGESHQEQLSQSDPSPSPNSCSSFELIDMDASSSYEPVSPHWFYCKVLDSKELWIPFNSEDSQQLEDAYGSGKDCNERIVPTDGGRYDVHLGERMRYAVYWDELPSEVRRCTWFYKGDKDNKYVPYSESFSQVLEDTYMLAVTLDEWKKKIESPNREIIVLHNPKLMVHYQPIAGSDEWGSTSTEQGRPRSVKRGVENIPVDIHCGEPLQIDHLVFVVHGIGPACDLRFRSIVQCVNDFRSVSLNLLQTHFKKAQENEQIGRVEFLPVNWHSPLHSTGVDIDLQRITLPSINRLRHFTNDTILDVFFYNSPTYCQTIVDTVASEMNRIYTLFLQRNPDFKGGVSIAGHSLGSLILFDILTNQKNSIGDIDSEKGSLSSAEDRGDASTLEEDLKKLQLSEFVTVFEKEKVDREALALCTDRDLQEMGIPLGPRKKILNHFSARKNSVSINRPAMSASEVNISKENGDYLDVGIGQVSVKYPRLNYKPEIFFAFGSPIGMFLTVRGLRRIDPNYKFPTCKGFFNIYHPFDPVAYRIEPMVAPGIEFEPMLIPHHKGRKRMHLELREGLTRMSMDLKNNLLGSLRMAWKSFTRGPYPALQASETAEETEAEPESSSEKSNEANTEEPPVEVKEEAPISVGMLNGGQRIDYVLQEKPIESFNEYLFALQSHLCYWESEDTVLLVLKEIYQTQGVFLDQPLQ
Put plainly: Inhibition of MB064 labelling of DDHD2 in mouse brain homogenates at 10 uM pretreated for 30 mins followed by MB064 addition and measured after 20 mins by activity based protein profiling assay. Put shortly: (§1)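 Mouse brain membrane proteome preincubated 30 min with inhibitor (10 μM), then labelled with MB064 probe (0.25 μM, 20 min). Readout by gel-based competitive ABPP. Band intensities corrected for protein loading per lane from Coomassie staining. Means ± SEM, n = 3.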

In assay [2] the target is T2, Monoacylglycerol lipase ABHD6 (Mus musculus) (UniProt Q8R2Y0).
T2 sequence (whole entry): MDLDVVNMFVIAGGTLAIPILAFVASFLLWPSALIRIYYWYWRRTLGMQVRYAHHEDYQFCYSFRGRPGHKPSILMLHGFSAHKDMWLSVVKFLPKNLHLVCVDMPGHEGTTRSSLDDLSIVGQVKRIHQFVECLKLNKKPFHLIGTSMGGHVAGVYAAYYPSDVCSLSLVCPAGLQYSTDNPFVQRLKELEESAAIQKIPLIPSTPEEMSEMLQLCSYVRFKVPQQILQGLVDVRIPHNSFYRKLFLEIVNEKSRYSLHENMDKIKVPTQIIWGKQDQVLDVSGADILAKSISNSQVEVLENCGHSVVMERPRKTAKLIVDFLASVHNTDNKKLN
The experiment in a line: Inhibition of MB064 labelling of ABHD6 in mouse brain homogenates at 10 uM pretreated for 30 mins followed by MB064 addition and measured after 20 mins by activity based protein profiling assay relative to control. Put shortly: as §1

Assay [3] is filed under the species Mus musculus. Put plainly: Inhibition of MB064 labelling of ABHD16A in mouse brain homogenates at 10 uM pretreated for 30 mins followed by MB064 addition and measured after 20 mins by activity based protein profiling assay. Put shortly: as §1
In assay [4] the target is T3, Epoxide hydrolase 4 (Mus musculus) (UniProt Q6IE26).
T3 sequence (whole entry): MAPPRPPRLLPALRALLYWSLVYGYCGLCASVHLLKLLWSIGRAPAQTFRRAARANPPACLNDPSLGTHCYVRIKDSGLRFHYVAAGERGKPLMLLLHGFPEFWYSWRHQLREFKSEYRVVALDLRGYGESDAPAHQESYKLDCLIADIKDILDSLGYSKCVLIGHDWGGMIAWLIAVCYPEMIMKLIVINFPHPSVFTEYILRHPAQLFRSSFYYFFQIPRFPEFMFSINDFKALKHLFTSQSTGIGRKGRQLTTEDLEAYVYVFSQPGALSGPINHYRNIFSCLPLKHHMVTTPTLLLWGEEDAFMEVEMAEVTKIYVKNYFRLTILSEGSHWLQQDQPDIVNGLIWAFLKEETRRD
The experiment in a line: Inhibition of MB064 labelling of ABHD7 in mouse brain homogenates at 10 uM pretreated for 30 mins followed by MB064 addition and measured after 20 mins by activity based protein profiling assay. Put shortly: as §1

The target in assay [5] is 1-acylglycerol-3-phosphate O-acyltransferase ABHD5 (Mus musculus) (UniProt Q9DBL9). The experiment in a line: Inhibition of MB064 labelling of ABHD5 in mouse brain homogenates at 10 uM pretreated for 30 mins followed by MB064 addition and measured after 20 mins by activity based protein profiling assay. The gist of the method:
as §1

Assay [6] is filed under the species Mus musculus. Put plainly: Inhibition of FP-TAMRA labelling of KIAA1363 in mouse brain homogenates at 10 uM pretreated for 30 mins followed by FP-TAMRA addition and measured after 20 mins by activity based protein profiling assay. The gist of the method:
(§2)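 Mouse brain membrane proteome (2 mg mL-1) preincubated 30 min at r.t. with inhibitor (10 μM) or DMSO vehicle, then labelled with TAMRA-FP, 500 nM final, 20 min at r.t. Reaction quenched with Laemmli sample buffer. Readout by gel-based competitive ABPP with Coomassie staining as loading control.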

The species named for assay [7] is Mus musculus. Put plainly: Inhibition of FP-TAMRA labelling of FAAH in mouse brain homogenates at 10 uM pretreated for 30 mins followed by FP-TAMRA addition and measured after 20 mins by activity based protein profiling assay. Put shortly: as §2
Assay [8] has as its target T4, Monoglyceride lipase (Mus musculus) (UniProt O35678).
T4 sequence (whole entry): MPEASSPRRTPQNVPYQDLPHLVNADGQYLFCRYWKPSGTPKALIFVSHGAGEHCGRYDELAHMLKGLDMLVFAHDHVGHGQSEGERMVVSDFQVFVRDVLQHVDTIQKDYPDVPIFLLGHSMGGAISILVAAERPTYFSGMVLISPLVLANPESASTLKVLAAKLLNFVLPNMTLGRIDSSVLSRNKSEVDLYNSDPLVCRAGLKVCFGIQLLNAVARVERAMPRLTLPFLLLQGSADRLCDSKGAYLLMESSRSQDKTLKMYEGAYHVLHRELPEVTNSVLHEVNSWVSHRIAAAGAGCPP
The experiment in a line: Inhibition of FP-TAMRA labelling of MAGL in mouse brain homogenates at 10 uM pretreated for 30 mins followed by FP-TAMRA addition and measured after 20 mins by activity based protein profiling assay. The gist of the method: as §2

1-acylglycerol-3-phosphate O-acyltransferase ABHD5 (Mus musculus), sequence (Q9DBL9 whole entry, looked up): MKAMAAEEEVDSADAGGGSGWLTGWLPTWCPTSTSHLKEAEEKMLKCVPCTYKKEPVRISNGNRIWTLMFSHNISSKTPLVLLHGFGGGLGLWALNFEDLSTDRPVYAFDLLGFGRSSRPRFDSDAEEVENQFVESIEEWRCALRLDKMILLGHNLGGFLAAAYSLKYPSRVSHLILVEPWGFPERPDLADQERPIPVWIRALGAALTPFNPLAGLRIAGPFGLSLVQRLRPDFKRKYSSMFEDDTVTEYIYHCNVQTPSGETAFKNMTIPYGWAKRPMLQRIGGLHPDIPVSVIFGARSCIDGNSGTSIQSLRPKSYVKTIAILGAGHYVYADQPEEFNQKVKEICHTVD

Turning to `O=C(N1CCC=C[C@@H]1COCc1ccccc1)n1cc(-c2ccc(-c3ccccc3)cc2)nn1`, in assay [1], the inhibition result is “Active”. Moreover, in assay [2], the inhibition is 96%.

With `O=C(N1CCC=C[C@@H]1COCc1ccccc1)n1cc(-c2ccc([N+](=O)[O-])cc2)nn1`, the inhibition result (in the assay filed under Mus musculus [3]; in assay [4]; in assay [5]; in assay [1]; in the assay filed under Mus musculus [6]; in the assay listed under Mus musculus [7]) was “Active” throughout. The inhibition entry in assay [8] was “Active”. Besides, in assay [2], the inhibition is 93%.

On to `O=C(N1C[C@@H](O)C=C[C@@H]1COCc1ccccc1)n1cc(-c2ccc(-c3ccccc3)cc2)nn1`, for which the inhibition entry (in the assay listed under Mus musculus [3]; in assay [4]; in assay [5]; in assay [1]; in the assay filed under Mus musculus [6]; in the assay listed under Mus musculus [7]) was “Active” throughout. In addition, the inhibition entry in assay [8] was “Active”. In addition, the inhibition in assay [2] was found to be 95%.

Consider `O=C(N1CCC=C[C@@H]1COCc1ccccc1)n1cc(-c2ccc(Br)cc2)nn1`, for which the inhibition result in assay [1] is “Active”. The inhibition in assay [2] was 94%.

In the case of `O=C(N1CCCC[C@@H]1COCc1ccccc1)n1cc(-c2ccc(-c3ccccc3)cc2)nn1`, the inhibition entry in assay [1] is “Active”. For the same compound, in assay [2], the inhibition came to 96%.

For `O=C(N1CCC=C[C@@H]1COCc1ccccc1)n1cc(-c2ccccc2)nn1`, the inhibition entry (in the assay filed under Mus musculus [3]; in assay [4]; in assay [5]; in assay [1]; in the assay filed under Mus musculus [6]; in the assay listed under Mus musculus [7]) was “Active” throughout. In addition, the inhibition entry in assay [8] was “Active”. Besides, in assay [2], the inhibition worked out at 89%.

Take `O=C(N1CCC=C[C@@H]1COCc1ccccc1)n1cc(-c2ccc(Oc3ccccc3)cc2)nn1`: the inhibition entry in assay [1] is “Active”. Moreover, in assay [2], the inhibition was 86%.

The inhibition is the drop in the measured response relative to a control, in per cent.
